From ChEMBL document CHEMBL5661985, “In silico design of novel probes for the atypical opioid receptor MRGPRX2” (Nat Chem Biol, 2017)
Activity calls are given as the source filed them. The calls are words filed in the database; no cut-off is given here. Where a SMILES comes first, the peptide text is derived from it.

How the values were obtained:
[1] = target: T1, Mas-related G-protein coupled receptor member X2 (Homo sapiens, UniProt Q96LB1); experiment: Agonist activity at N-terminal Flag-tagged human MRGPRX2 receptor expressed in tetracycline-induced FLP-IN/T-REX 293 cells assessed as increase in intracellular calcium release by FLIPR assay; format: functional, cell-based
T1 sequence (Q96LB1 whole entry): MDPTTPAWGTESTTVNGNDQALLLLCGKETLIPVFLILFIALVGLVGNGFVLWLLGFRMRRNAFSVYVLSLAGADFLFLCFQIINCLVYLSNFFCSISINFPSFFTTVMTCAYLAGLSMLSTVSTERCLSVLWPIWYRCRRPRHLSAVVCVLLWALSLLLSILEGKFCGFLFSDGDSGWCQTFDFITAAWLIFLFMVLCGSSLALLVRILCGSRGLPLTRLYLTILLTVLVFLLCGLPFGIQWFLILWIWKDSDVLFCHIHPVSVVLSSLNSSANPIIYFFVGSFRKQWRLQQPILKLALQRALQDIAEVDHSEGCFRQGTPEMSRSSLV

[2] = target: T2, Mas-related G-protein coupled receptor member X2 (Homo sapiens) (UniProt Q96LB1); experiment: Agonist activity at N-terminal Flag-tagged human MRGPRX2 receptor expressed in FLP-IN/T-REX 293 cells assessed as increase in intracellular calcium release by FLIPR assay; format: functional, cell-based; details: filed as agonist
T2 sequence (whole entry): T1 sequence (Q96LB1 whole entry)
Outline: (§1)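 FLIPR calcium: FLP-IN/T-REX HEK-293-T stable line with N-terminal FLAG codon-optimized receptor, induced 24 h with 1 μg/mL tetracycline in 1% dialyzed FBS (uninduced cells as control); FLIPR calcium dye plus 2.5 mM probenecid 1 h 37°C; 10 s baseline, then drug in HBSS/20 mM HEPES/probenecid pH 7.4, 16-point curve 10 μM to 0.003 nM; fluorescence 120 s; fold over basal, n=3 triplicate.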

[3] = target: T1, Mas-related G-protein coupled receptor member X2; experiment: Agonist activity at MRGPRX2 (unknown origin) expressed in HTLA cells assessed as induction of beta-arrestin 2 recruitment incubated for 18 to 24 hrs by PRESTO-Tango assay; format: functional, cell-based
Flp-In-T-REx-293 = experiment: Agonist activity at rodent MRGPRB2 receptor expressed in tetracycline-induced FLP-IN/T-REX 293 cells assessed as increase in intracellular calcium release at 0.003 to 100000 nM by FLIPR assay; format: cell-based; details: Rodentia, filed as agonist, dose 0.003-100000 nM
HTLA [4] = experiment: Agonist activity at […] expressed in HTLA cells assessed as induction of beta-arrestin 2 recruitment incubated for 18 to 24 hrs by PRESTO-Tango assay; format: cell-based; details: Rodentia, filed as agonist, time 18-24 hrs
Outline: (§2)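 β-arrestin2 recruitment by PRESTO-Tango: HTLA cells transiently transfected (calcium phosphate) with codon-optimized MRGPRX2-Tango (WT or point mutant) or MRGPRB2-Tango, plated next day 20,000 cells/well on poly-L-lysine; drug in HBSS/20 mM HEPES/0.3% BSA pH 7.4 for 18–24 h; Bright-Glo luminescence (RLU); curves n=3 in triplicate, mutants n=4 in triplicate.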

[5] = target: T2, Mas-related G-protein coupled receptor member X2 (Homo sapiens); experiment: Agonist activity at MRGPRX2 (unknown origin) expressed in HTLA cells assessed as induction of beta-arrestin 2 recruitment at 10 uM incubated for 18 to 24 hrs by PRESTO-Tango assay; format: functional, cell-based; details: filed as agonist, time 18-24 hrs; outline: as §2
[6] = target: T2, Mas-related G-protein coupled receptor member X2 (Homo sapiens); experiment: Agonist activity at MRGPRX2 receptor in human LAD2 cells assessed as increase in intracellular calcium release by FLIPR assay; format: functional, cell-based; details: filed as agonist
Outline: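 LAD2 human mast cells seeded 50,000/well in Tyrode's buffer with calcium dye, 1 h before drug; 10 s baseline, drug added, fluorescence followed 120 s; expressed as fold calcium release over baseline; n=3 in triplicate.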

[7] = target: T2, Mas-related G-protein coupled receptor member X2 (Homo sapiens); experiment: Agonist activity at MRGPRX2 receptor in human LAD2 cells transfected with MRGPRX2 siRNA assessed as increase in degranulation incubated for 30 mins by beta-hexosaminidase assay; format: functional, cell-based
Outline: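 LAD2 cells (1.2 million/well) transfected with 25 nM MRGPRX2 siRNA pool or non-targeting pool, 72 h; 200,000 cells taken for β-hexosaminidase assay with EC80 concentration of agonist, 30 min 37°C; knockdown checked by qRT-PCR on 1 million cells; fold change % degranulation versus DMSO; two-way ANOVA with Sidak test.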

[8] = target: Pituitary adenylate cyclase-activating polypeptide type I receptor (Homo sapiens) (UniProt P41586); experiment: Agonist activity at ADCYAP1 receptor (unknown origin)
Outline: (§3)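 PRESTO-Tango β-arrestin2 recruitment; HTLA cells (HEK-T stably expressing β-arrestin2-TEV and tTA-dependent luciferase) transfected by calcium phosphate with receptor-Tango construct, replated next day at 20,000 cells/well; compounds in HBSS/20 mM HEPES/0.3% BSA pH 7.4, 18–24 h; Bright-Glo luminescence after 15 min RT, read as RLU; ≥2-fold over basal scored active.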

[9] = target: Alpha-1A adrenergic receptor (Homo sapiens) (UniProt P35348); experiment: Agonist activity at ADRA1A receptor (unknown origin); format: functional; outline: as §3
[10] = target: Alpha-1B adrenergic receptor (Homo sapiens) (UniProt P35368); experiment: Agonist activity at ADRA1B receptor (unknown origin); format: functional; outline: as §3
[11] = target: Alpha-1D adrenergic receptor (Homo sapiens) (UniProt P25100); experiment: Agonist activity at ADRA1D receptor (unknown origin); format: functional; outline: as §3
[12] = target: Alpha-2C adrenergic receptor (Homo sapiens) (UniProt P18825); experiment: Agonist activity at ADRA2C receptor (unknown origin); outline: as §3
[13] = target: Beta-1 adrenergic receptor (Homo sapiens) (UniProt P08588); experiment: Agonist activity at ADRB1 receptor (unknown origin); format: functional; outline: as §3
[14] = target: Beta-3 adrenergic receptor (Homo sapiens) (UniProt P13945); experiment: Agonist activity at ADRB3 receptor (unknown origin); format: functional; outline: as §3
[15] = target: Type-1 angiotensin II receptor (Homo sapiens) (UniProt P30556); experiment: Agonist activity at AGTR1 receptor (unknown origin); format: functional; outline: as §3
[16] = target: Muscarinic acetylcholine receptor M2 (Homo sapiens) (UniProt P08172); experiment: Agonist activity at CHRM2 receptor (unknown origin); format: functional; outline: as §3
[17] = target: Cannabinoid receptor 2 (Homo sapiens) (UniProt P34972); experiment: Agonist activity at CNR2 receptor (unknown origin); format: functional; outline: as §3
[18] = target: D(4) dopamine receptor (Homo sapiens) (UniProt P21917); experiment: Agonist activity at DRD4 receptor (unknown origin); format: functional; outline: as §3
[19] = target: Proteinase-activated receptor 2 (Homo sapiens) (UniProt P55085); experiment: Agonist activity at F2R-L1 receptor (unknown origin); outline: as §3
[20] = target: Glucagon-like peptide 1 receptor (Homo sapiens) (UniProt P43220); experiment: Agonist activity at GLP1R (unknown origin); format: functional; outline: as §3
[21] = target: Gastrin-releasing peptide receptor (Homo sapiens) (UniProt P30550); experiment: Agonist activity at GRPR (unknown origin); format: functional; outline: as §3
[22] = target: G-protein coupled receptor 15 (Homo sapiens) (UniProt P49685); experiment: Agonist activity at GPR15 receptor (unknown origin); format: functional; outline: as §3
[23] = target: Glucose-dependent insulinotropic receptor (Homo sapiens) (UniProt Q8TDV5); experiment: Agonist activity at GPR119 receptor (unknown origin); format: functional; outline: as §3
[24] = target: Prosaposin receptor GPR37 (Homo sapiens) (UniProt O15354); experiment: Agonist activity at GPR37 receptor (unknown origin); format: functional; outline: as §3
[25] = target: 5-hydroxytryptamine receptor 1A (Homo sapiens) (UniProt P08908); experiment: Agonist activity at HTR1A receptor (unknown origin); format: functional; outline: as §3
[26] = target: Lutropin-choriogonadotropic hormone receptor (Homo sapiens) (UniProt P22888); experiment: Agonist activity at LHCGR (unknown origin); format: functional; outline: as §3
[27] = target: Melanin-concentrating hormone receptor 2 (Homo sapiens) (UniProt Q969V1); experiment: Agonist activity at MCHR2 receptor (unknown orgini); format: functional; outline: as §3
[28] = target: 5-hydroxytryptamine receptor 2A (Homo sapiens) (UniProt P28223); experiment: Agonist activity at HTR2 receptor (unknown origin); format: functional; outline: as §3
[29] = target: T2, Mas-related G-protein coupled receptor member X2 (Homo sapiens); experiment: Agonist activity at MRGPRX2 receptor in human LAD2 cells assessed as increase in degranulation incubated for 30 mins by beta-hexosaminidase assay; format: functional, cell-based; details: filed as agonist
Outline: (§4)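 β-Hexosaminidase release: LAD2 cells in fresh medium 18 h, washed in Tyrode's buffer pH 7.4, 10,000 cells/well; drug (single concentration or 8-point curve) added in triplicate, 30 min 37°C; supernatant and Triton X-100 lysate each reacted with NAG in citrate pH 4.5 for 90 min 37°C, stopped with carbonate pH 10, A405; % release = released/total ×100, minus vehicle.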

[30] = target: T2, Mas-related G-protein coupled receptor member X2 (Homo sapiens); experiment: Agonist activity at N-terminal Flag-tagged human MRGPRX2 receptor expressed in tetracycline-induced HEK-T cells assessed as increase in intracellular calcium release by FLIPR assay; format: functional, cell-based; details: HEK-T cell, filed as agonist; outline: as §1
[31] = target: T2, Mas-related G-protein coupled receptor member X2 (Homo sapiens); experiment: Agonist activity at N-terminal Flag-tagged human MRGPRX2 receptor expressed in HEK-T cells assessed as increase in intracellular calcium release by FLIPR assay; format: functional, cell-based; details: HEK-T cell; outline: as §1
HTLA [32] = experiment: Agonist activity at MRGPRX2 E164D mutant (unknown origin) expressed in HTLA cells assessed as induction of beta-arrestin 2 recruitment incubated for 18 to 24 hrs by PRESTO-Tango assay; format: cell-based; details: Homo sapiens, filed as agonist, time 18-24 hrs; outline: as §2
HTLA [33] = experiment: Agonist activity at MRGPRX2 D184E mutant (unknown origin) expressed in HTLA cells assessed as induction of beta-arrestin 2 recruitment incubated for 18 to 24 hrs by PRESTO-Tango assay; format: cell-based; details: Homo sapiens, time 18-24 hrs; outline: as §2
[34] = target: T2, Mas-related G-protein coupled receptor member X2 (Homo sapiens); experiment: Agonist activity at MRGPRX2 receptor in human LAD2 cells assessed as increase in degranulation incubated for 30 mins in presence of naloxone by beta-hexosaminidase assay; format: functional, cell-based; outline: as §4

Sequence of Muscarinic acetylcholine receptor M2 (Homo sapiens) (P08172 whole entry): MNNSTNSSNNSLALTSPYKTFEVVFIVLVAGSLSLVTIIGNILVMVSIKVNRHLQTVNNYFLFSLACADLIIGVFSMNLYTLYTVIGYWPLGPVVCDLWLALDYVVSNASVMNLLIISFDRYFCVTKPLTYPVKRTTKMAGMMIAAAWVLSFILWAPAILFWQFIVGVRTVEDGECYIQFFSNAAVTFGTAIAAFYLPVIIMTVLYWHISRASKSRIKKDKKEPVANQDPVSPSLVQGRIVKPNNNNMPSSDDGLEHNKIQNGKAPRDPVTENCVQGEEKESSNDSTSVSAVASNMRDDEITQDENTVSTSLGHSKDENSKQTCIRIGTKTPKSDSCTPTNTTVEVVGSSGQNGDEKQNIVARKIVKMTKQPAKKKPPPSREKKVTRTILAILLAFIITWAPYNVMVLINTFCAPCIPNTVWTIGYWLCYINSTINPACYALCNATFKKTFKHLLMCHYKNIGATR
Sequence of Pituitary adenylate cyclase-activating polypeptide type I receptor (Homo sapiens) (P41586 21-468 limits assumed): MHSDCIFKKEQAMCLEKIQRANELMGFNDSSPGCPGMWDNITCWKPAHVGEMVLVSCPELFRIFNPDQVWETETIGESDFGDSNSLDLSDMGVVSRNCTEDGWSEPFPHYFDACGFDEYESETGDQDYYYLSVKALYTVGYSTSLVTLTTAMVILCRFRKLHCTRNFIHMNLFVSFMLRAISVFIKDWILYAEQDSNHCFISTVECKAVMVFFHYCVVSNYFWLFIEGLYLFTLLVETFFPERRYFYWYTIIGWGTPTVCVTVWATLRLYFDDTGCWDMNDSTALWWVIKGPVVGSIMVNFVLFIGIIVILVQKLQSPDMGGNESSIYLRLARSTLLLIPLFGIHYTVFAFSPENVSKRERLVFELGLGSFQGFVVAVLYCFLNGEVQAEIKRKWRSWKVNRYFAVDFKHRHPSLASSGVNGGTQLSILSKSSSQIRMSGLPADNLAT
Sequence of Alpha-1A adrenergic receptor (Homo sapiens) (P35348 whole entry): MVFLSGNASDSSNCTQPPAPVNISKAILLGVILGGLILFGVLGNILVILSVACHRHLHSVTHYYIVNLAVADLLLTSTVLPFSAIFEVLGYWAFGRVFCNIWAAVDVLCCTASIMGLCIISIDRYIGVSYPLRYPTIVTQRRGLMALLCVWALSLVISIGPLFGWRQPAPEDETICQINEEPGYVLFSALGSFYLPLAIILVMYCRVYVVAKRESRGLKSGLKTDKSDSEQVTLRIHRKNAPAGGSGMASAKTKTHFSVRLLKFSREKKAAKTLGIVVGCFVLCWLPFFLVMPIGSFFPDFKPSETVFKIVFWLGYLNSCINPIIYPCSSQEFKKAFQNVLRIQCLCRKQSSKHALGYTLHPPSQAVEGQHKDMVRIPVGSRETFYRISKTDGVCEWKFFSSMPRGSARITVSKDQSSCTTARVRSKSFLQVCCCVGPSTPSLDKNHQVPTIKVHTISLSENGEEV
Sequence of Type-1 angiotensin II receptor (Homo sapiens) (P30556 whole entry): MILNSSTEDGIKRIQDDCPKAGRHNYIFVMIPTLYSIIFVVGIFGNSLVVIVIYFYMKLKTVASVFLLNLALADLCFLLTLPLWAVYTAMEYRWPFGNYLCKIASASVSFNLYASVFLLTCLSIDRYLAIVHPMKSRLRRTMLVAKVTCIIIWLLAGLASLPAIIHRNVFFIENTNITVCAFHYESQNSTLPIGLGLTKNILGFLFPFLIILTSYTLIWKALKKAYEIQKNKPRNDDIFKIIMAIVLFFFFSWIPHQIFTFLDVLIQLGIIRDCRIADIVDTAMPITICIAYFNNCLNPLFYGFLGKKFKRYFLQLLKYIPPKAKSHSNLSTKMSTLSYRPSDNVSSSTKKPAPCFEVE
Sequence of Alpha-1D adrenergic receptor (Homo sapiens) (P25100 whole entry): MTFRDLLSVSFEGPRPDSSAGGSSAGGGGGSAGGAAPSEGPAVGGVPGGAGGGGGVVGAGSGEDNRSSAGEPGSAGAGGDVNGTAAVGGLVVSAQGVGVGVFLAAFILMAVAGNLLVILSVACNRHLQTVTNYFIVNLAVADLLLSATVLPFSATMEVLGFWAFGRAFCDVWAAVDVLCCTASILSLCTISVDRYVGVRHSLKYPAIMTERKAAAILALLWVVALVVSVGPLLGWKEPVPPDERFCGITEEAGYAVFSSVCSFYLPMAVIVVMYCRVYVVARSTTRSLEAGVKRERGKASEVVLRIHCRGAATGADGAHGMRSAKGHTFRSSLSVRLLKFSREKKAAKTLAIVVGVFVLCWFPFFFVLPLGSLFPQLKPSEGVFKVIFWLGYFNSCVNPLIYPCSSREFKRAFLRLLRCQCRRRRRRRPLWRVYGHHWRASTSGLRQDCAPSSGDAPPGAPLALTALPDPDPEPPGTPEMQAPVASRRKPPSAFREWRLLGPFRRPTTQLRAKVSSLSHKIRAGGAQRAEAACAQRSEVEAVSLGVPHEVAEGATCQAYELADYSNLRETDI
Sequence of Alpha-1B adrenergic receptor (Homo sapiens) (P35368 whole entry): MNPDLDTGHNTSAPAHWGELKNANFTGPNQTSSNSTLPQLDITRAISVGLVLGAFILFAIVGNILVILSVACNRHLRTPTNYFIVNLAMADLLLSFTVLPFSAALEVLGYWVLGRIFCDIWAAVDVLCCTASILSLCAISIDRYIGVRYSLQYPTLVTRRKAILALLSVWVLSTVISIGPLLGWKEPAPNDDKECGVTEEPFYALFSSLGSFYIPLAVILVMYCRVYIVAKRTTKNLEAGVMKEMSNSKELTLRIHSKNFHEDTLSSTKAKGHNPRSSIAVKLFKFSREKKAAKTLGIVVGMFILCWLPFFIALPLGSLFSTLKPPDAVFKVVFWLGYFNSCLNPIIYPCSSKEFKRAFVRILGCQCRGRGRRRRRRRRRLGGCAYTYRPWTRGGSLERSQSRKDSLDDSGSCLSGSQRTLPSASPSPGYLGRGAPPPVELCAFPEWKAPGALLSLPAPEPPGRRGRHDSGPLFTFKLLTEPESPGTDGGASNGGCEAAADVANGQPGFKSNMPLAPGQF
Sequence of Lutropin-choriogonadotropic hormone receptor (Homo sapiens) (P22888 whole entry): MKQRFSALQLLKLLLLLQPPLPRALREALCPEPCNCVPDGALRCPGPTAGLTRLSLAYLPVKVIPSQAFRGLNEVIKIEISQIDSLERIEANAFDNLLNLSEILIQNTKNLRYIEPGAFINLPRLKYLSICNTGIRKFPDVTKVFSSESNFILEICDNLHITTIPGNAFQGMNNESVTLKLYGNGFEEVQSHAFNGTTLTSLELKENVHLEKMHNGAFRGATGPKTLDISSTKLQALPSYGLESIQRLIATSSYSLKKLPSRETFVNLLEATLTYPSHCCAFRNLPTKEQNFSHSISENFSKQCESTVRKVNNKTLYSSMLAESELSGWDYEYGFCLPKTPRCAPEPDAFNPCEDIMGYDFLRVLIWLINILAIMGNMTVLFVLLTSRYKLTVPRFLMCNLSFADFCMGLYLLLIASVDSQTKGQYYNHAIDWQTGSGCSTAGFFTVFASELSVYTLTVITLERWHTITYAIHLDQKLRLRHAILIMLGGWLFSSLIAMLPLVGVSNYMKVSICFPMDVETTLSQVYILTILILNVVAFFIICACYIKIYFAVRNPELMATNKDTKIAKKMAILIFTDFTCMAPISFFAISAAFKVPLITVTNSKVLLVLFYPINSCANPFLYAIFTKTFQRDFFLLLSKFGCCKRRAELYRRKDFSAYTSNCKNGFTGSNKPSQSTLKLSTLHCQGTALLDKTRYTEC
Sequence of Beta-3 adrenergic receptor (Homo sapiens) (P13945 whole entry, looked up): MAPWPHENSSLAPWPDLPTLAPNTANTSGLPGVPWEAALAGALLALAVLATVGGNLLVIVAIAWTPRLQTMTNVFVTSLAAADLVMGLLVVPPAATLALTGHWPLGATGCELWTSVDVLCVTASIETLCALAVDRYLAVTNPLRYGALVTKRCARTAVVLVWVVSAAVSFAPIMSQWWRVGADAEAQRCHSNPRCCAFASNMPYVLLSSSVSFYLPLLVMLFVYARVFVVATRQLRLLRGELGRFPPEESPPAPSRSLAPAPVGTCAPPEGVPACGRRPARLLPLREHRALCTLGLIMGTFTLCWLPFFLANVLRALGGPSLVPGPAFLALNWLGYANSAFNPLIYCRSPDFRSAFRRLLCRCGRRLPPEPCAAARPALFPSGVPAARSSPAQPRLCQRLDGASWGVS
Sequence of Prosaposin receptor GPR37 (Homo sapiens) (O15354 whole entry): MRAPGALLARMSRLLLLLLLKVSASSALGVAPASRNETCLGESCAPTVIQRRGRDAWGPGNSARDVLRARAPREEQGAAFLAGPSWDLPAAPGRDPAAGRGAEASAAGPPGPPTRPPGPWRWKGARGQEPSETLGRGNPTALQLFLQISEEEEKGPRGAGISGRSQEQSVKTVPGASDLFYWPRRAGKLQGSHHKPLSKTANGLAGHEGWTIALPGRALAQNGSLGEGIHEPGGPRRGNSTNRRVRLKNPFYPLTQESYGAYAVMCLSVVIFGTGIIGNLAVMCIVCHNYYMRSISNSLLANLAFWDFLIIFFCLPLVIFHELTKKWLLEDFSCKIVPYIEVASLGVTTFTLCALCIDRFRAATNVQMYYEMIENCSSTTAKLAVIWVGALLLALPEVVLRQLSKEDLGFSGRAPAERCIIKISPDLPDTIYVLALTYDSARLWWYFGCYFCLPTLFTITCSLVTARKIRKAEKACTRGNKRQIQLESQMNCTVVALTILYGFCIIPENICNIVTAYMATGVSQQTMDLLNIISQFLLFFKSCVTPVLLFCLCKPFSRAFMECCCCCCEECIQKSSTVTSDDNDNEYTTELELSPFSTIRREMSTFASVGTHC
Sequence of Proteinase-activated receptor 2 (Homo sapiens) (P55085 whole entry): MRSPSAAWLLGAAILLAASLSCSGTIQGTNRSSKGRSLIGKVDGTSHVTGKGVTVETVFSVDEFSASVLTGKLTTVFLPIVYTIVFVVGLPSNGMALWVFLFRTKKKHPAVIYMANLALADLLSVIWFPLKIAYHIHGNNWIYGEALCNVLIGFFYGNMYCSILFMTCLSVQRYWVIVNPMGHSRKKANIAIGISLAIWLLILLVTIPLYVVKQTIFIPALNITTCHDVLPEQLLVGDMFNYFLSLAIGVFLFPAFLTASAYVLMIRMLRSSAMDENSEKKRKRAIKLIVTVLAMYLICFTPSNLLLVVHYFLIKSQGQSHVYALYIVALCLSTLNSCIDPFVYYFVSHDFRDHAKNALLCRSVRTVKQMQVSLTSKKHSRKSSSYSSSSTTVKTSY

CC[C@H](C)[C@H](N)C(=O)N[C@@H](CC(N)=O)C(=O)N[C@@H](CC(C)C)C(=O)N[C@@H](CCCCN)C(=O)N[C@@H](C)C(=O)N[C@@H](CC(C)C)C(=O)N[C@@H](C)C(=O)N[C@@H](C)C(=O)N[C@@H](CC(C)C)C(=O)N[C@@H](C)C(=O)N[C@@H](CCCCN)C(=O)N[C@@H](CCCCN)C(=O)N[C@H](C(=O)N[C@@H](CC(C)C)C(N)=O)[C@@H](C)CC
EC50 ([1]; read-out: pEC50 (converted)): 11.7 µM
Activity [2]: Active
EC50 ([3]; read-out: pEC50 (converted)): > 31.6 µM

COC1=CC2CN(C)CCC2C=C1 (configuration not stated)
EC50 ([1]; read-out: pEC50 (converted)): 1.62 µM

C[C@@H](O)[C@@H]1NC(=O)[C@H](CCCCN)NC(=O)[C@H](Cc2c[nH]c3ccccc23)NC(=O)[C@H](Cc2ccccc2)NC(=O)[C@H](Cc2ccccc2)NC(=O)[C@H](CC(N)=O)NC(=O)[C@H](CCCCN)NC(=O)[C@@H](NC(=O)[C@@H]2CCCN2)CSSC[C@@H](C(=O)N[C@@H](CCCCN)C(=O)O)NC(=O)[C@H](CO)NC(=O)[C@H](CO)NC(=O)[C@H](Cc2ccccc2)NC1=O (HELM PEPTIDE1{P.C.K.N.F.F.W.K.T.F.S.S.C.K}$PEPTIDE1,PEPTIDE1,2:R3-13:R3$$$V2.0)
EC50 ([1]; read-out: pEC50 (converted)): 0.417 µM
EC50 ([3]; read-out: pEC50 (converted)): 0.145 µM
Activity (Flp-In-T-REx-293): Active
Activity (HTLA [4]): Active

CN(C)C1CCN(c2cc(-c3ccccc3)nc3ccnn23)C1 (racemic)
Activity [5]: Active
Activity [6]: Active
Activity [7]: inactive

CN(C)[C@@H]1CCN(c2cc(-c3ccccc3)nc3ccnn23)C1 [(R)-ZINC-3573]
EC50 ([1]; read-out: EC50): 1 µM
EC50 ([3]; read-out: EC50): 0.74 µM
Activity [8]: inactive
Activity [9]: inactive
Activity [10]: inactive
Activity [11]: inactive
Activity [12]: inactive
Activity [13]: inactive
Activity [14]: inactive
Activity [15]: inactive
Activity [16]: inactive
Activity [17]: inactive
Activity [18]: inactive
Activity [19]: inactive
Activity [20]: inactive
Activity [21]: inactive
Activity [22]: inactive
Activity [23]: inactive
Activity [24]: inactive
Activity [25]: inactive
Activity [26]: inactive
Activity [27]: inactive
Activity [28]: inactive
Activity [29]: Active

CN1CC[C@@]23CCCC[C@@H]2[C@@H]1Cc1ccc(O)cc13 [DEXTRORPHAN]
EC50 ([1]; read-out: EC50): 6 µM
EC50 ([1]; read-out: pEC50 (converted)): 3.89 µM
EC50 ([3]; read-out: EC50): 4.3 µM
EC50 ([3]; read-out: pEC50 (converted)): 4.17 µM
Activity [30]: Active
Activity [31]: inactive
Activity (HTLA [32]): Active
Activity (HTLA [33]): inactive

CN1CC[C@]23c4c5ccc(O)c4O[C@H]2[C@@H](O)C=C[C@H]3[C@H]1C5 [MORPHINE]
EC50 ([1]; read-out: EC50): 7 µM
EC50 ([3]; read-out: EC50): 6.4 µM
EC50 ([3]; read-out: pEC50 (converted)): 6.17 µM
Activity (HTLA [32]): Active
Activity (HTLA [33]): inactive
Activity [6]: Active
Activity [29]: Active
Activity [7]: inactive
Activity [34]: inactive
